Active and inactive are the calls of the source. The rule behind the calls is not given here.

The test system of series [1] is Rattus norvegicus. In words: Anticonvulsant activity in Sprague-Dawley rat assessed as protection against maximal electroshock-induced seizures at 30 mg/kg po after 0.5 hrs. Type of series: functional. Summed up: (§1)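 Male Sprague–Dawley rats, four per group, given 30 mg/kg orally as a 0.5% methylcellulose/water suspension. MES protection scored at 0.25, 0.5, 1, 2 and 4 h after dosing, motor impairment checked in parallel; data are the number of the four rats protected.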
On the technique in general: The maximal electroshock test induces tonic seizures with an electrical stimulus.

Series [2] has as its system Rattus norvegicus. In words: Anticonvulsant activity in Sprague-Dawley rat assessed as protection against maximal electroshock-induced seizures at 30 mg/kg po after 1 hr. Type of series: functional. The method, boiled down:
as §1

Series [3] has as its system Mus musculus. In words: Neurotoxicity in CF1 albino mouse assessed as mortality at 300 mg/kg, ip after 4 hrs by rotarod test. Type of series: toxicity, organism-based. The conditions noted are these: in vivo. Details: dose 300 mg/kg, route intraperitoneal. The method, boiled down: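 Male CF-1 albino mice, groups of eight, were given the compound ip as a suspension in 0.5% methylcellulose/water at 30, 100 and 300 mg/kg. Rotarod testing at 0.5 and 4 h scored inability to keep balance on the rod. The value is the lowest dose causing toxicity in half or more animals, with response comments such as death.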
(The rotarod test checks motor coordination on a turning rod.)

Series [4] relates to Rattus norvegicus. In words: Anticonvulsant activity in Sprague-Dawley rat assessed as protection against maximal electroshock-induced seizures at 30 mg/kg po after 0.25 hrs. Type of series: functional. The method, boiled down: as §1
Series [5] has as its system Rattus norvegicus. Kind of series: Anticonvulsant activity in Sprague-Dawley rat assessed as protection against maximal electroshock-induced seizures at 30 mg/kg po after 4 hrs. Type of series: functional. Summed up:
as §1

The subject of series [6] is Mus musculus. In words: Anticonvulsant activity in CF1 albino mouse assessed as protection against subcutaneous pentylenetetrazole-induced seizures at 300 mg/kg, ip after 4 hrs. Type of series: functional, organism-based. Details: dose 300 mg/kg. Summed up: (§2)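 Male CF-1 mice; compounds suspended in 0.5% methylcellulose/water and injected ip at 30, 100 and 300 mg/kg. MES, scPTZ (pentylenetetrazole 85 mg/kg sc at the test time) and rotarod neurotoxicity were scored at 0.5 and 4 h. Value is the lowest dose active or toxic in half or more of the animals; signs such as ataxia or tremor were recorded.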

The test system of series [7] is Mus musculus. In words: Anticonvulsant activity in CF1 albino mouse assessed as protection against subcutaneous pentylenetetrazole-induced seizures at 300 mg/kg, ip after 0.5 hrs. Format: functional, organism-based. Set-up: dose 300 mg/kg. Summed up: as §2
Series [8] concerns Mus musculus. In words: Neurotoxicity in CF1 albino mouse at 300 mg/kg, ip after 4 hrs by rotarod test. Set-up: dose 300 mg/kg, route intraperitoneal. The conditions noted are these: in vivo. Type of series: toxicity, organism-based. The method, boiled down:
as §2

For series [9], the system named is Mus musculus. In words: Anticonvulsant activity in ip dosed CF1 albino mouse assessed as dose required to protect against maximal electroshock-induced seizures after 0.5 hrs. Format: functional. Summed up: as §2
Series [10] has as its system Rattus norvegicus. In words: Anticonvulsant activity in Sprague-Dawley rat assessed as protection against maximal electroshock-induced seizures at 30 mg/kg po after 2 hrs. Type of series: functional. Summed up:
as §1

In series [11] the test system is Mus musculus. Kind of series: Anticonvulsant activity in ip dosed CF1 albino mouse assessed as dose required to protect against maximal electroshock-induced seizures after 4 hrs. Type of series: functional. Summed up: as §2
Series [12] concerns Mus musculus. In words: Neurotoxicity in CF1 albino mouse assessed as tremors at 300 mg/kg, ip after 4 hrs by rotarod test. Type of series: toxicity, organism-based. Set-up: dose 300 mg/kg, route intraperitoneal. The conditions noted are these: in vivo. Summed up: as §2
The subject of series [13] is Mus musculus. In words: Neurotoxicity in CF1 albino mouse assessed as ataxia at 300 mg/kg, ip after 4 hrs by rotarod test. Type of series: toxicity, organism-based. Set-up: dose 300 mg/kg, route intraperitoneal. The conditions noted are these: in vivo. Summed up: as §2
Series [14] concerns Mus musculus. In words: Neurotoxicity in CF1 albino mouse assessed as muscle spasms at 300 mg/kg, ip after 4 hrs by rotarod test. Format: toxicity, organism-based, Muscle tissue. Set-up: dose 300 mg/kg, route intraperitoneal. The conditions noted are these: in vivo. Summed up: as §2
Series [15] deals with Mus musculus. In words: Anticonvulsant activity in CF1 albino mouse assessed as protection against maximal electroshock-induced seizures at 300 mg/kg, ip after 0.5 hrs. Format: functional, organism-based. Details: dose 300 mg/kg. Summed up:
as §2

Turning to `O=C1NC2(CCc3ccccc3C2)C(=O)N1CN1CCN(Cc2ccccc2)CC1` (stereo not drawn), the Activity was 50% in series [1]; 75% in [2]; “Non-toxic” in [3]; 25% in series [4]; 50% in [5]; “Non-toxic” in series [8]. The Activity in series [9] turned out to be 100 mg/kg; in series [10], 50%; in series [11], 100 mg/kg. Further, the result in series [6] and in series [7] was inactive.
On to `O=C1NC2(CCc3ccccc3C2)C(=O)N1CN1CCN(c2ccccc2F)CC1` (stereo not drawn), for which the Activity entry in series [12] was “Non-toxic”; in [13] it was “Non-toxic”; in series [14], “Non-toxic”; in series [11] it was 100 mg/kg. Moreover, the result in [15], in series [6] and in series [7] was inactive.

For the origin of these results see ChEMBL document CHEMBL1250467, “Design, synthesis, and anticonvulsant activity of new N-Mannich bases derived from spirosuccinimides and spirohydantoins” (Bioorg Med Chem, 2010).
